Hit rate of the full screen: of about 20,000 compounds, about 25 (0.1%) were called active. The sample holds actives, similar compounds and a random draw of the others, so the mix is not that of the screen. Unmarked numbers belong to inactive results.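 The calls were made as follows: active = mean replicate protection from cytokine-induced ATP loss at least 50% and at least 75% of replicates each reaching 50%; inconclusive = meets only one of the two criteria, mean or replicate share; inactive = fails both the mean and replicate share criteria.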
Assay: preservation of ATP in cytokine-treated beta cells – cell-based, ATP luminescence, single point, primary screen (AID 488910)
Details: INS-1E cytokine-induced death, 48 h, at 10 µM, hits give high values, normalised: neutral wells 0, positive control 100
In short: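 Assay system: INS-1E rat insulinoma cells. Amount: 8000 cells per well. Medium: phenol-red-free RPMI with 5% fetal bovine serum. Reagent: IL-1β, TNF-α and IFN-γ cytokine mix. Doses: one compound concentration, pin transfer. Schedule: 48 h co-treatment, 10 min post-lysis read. Detection: CellTiter-Glo luminescence measuring cellular ATP.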

Point of comparison: `CC(C)NC(=O)Nc1ccc2c(c1)C(=O)N([C@@H](C)CO)C[C@@H](C)[C@H](CN(C)Cc1ccc(Cl)c(Cl)c1)O2`, protection from cytokine-induced ATP loss -9.43%. Against it:
- C[C@H]1CN([C@@H](C)CO)C(=O)Cc2cc(NC(=O)Cn3cnnn3)ccc2O[C@H]1CN(C)Cc1ccc(C(=O)O)cc1 — higher, 10.1%
- Cc1noc(C)c1S(=O)(=O)N(C)C[C@@H]1Oc2c(NS(=O)(=O)c3cn(C)cn3)cccc2C(=O)N([C@@H](C)CO)C[C@H]1C — higher, 4.74%
- C[C@@H]1CN([C@H](C)CO)C(=O)c2cccc(NS(=O)(=O)c3ccc(Cl)cc3)c2O[C@H]1CN(C)Cc1ccc(C(F)(F)F)cc1 — higher, 6.19%
- C[C@H]1CN([C@@H](C)CO)C(=O)c2cccc(NC(=O)Nc3ccc(F)cc3)c2O[C@H]1CN(C)S(=O)(=O)c1cn(C)cn1 — higher, 5.6%
- Cc1noc(C)c1NC(=O)N(C)C[C@@H]1Oc2ccc(NS(=O)(=O)c3ccc(Cl)cc3)cc2C(=O)N([C@@H](C)CO)C[C@H]1C — higher, 5.78%
- C[C@@H]1CN([C@H](C)CO)C(=O)c2cccc(NC(=O)Nc3ccc4c(c3)OCO4)c2O[C@H]1CN(C)S(=O)(=O)c1ccc(Cl)cc1 — higher, -2.56%
- COc1ccc(NC(=O)N(C)C[C@@H]2Oc3c(NS(=O)(=O)c4ccc(OC)cc4)cccc3C(=O)N([C@H](C)CO)C[C@@H]2C)cc1 — higher, 8.49%
- C[C@H]1CN([C@@H](C)CO)C(=O)c2cc(NC(=O)Cn3cnnn3)ccc2O[C@H]1CN(C)Cc1ccc(C(=O)O)cc1 — higher, 1.96%
- C[C@@H]1CN([C@H](C)CO)C(=O)c2cccc(NC(=O)CCCCCC(=O)Nc3ccccc3N)c2O[C@H]1CN(C)CC1CCCCC1 — higher, 4.11%
- C[C@@H]1CN([C@H](C)CO)C(=O)Cc2cc(NC(=O)Cn3cnnn3)ccc2O[C@H]1CN(C)Cc1ccc(Cl)c(Cl)c1 — higher, 4.05%
- C[C@H](CO)N1C[C@H](C)[C@@H](CN(C)C(=O)Nc2ccccc2)Oc2c(NC(=O)CCCCCC(=O)Nc3ccccc3N)cccc2C1=O — higher, 4.22%
- C[C@@H]1CN([C@H](C)CO)C(=O)c2cccc(NS(=O)(=O)c3ccc(F)cc3)c2O[C@@H]1CN(C)S(=O)(=O)c1ccc(Cl)cc1 — higher, 0.697%
- C[C@@H]1CN([C@@H](C)CO)C(=O)c2cccc(NC(=O)Nc3cccc4ccccc34)c2O[C@@H]1CN(C)CC1CC1 — higher, 2.15%
- COC(=O)CCCCCCC(=O)N/N=C/c1c(Cl)cc(OC)c(OC)c1Cl — higher, 2.23%
- C[C@@H]1CN([C@@H](C)CO)C(=O)c2cc(NS(=O)(=O)c3ccc(F)cc3)ccc2O[C@@H]1CN(C)C(=O)NC1CCCCC1 — higher, -2.78%
- COc1ccc(NC(=O)N(C)C[C@H]2Oc3ccc(N(C)C)cc3C(=O)N([C@@H](C)CO)C[C@H]2C)cc1 — higher, 3.7%
- Cc1ccc(S(=O)(=O)N(C)C[C@@H]2Oc3c(NC(=O)Nc4ccc(F)cc4)cccc3C(=O)N([C@H](C)CO)C[C@H]2C)cc1 — higher, 40.9%
- CNC[C@H]1OCCCC[C@@H](C)Oc2ccc(NC(=O)Cc3ccccc3)cc2C(=O)N([C@H](C)CO)C[C@@H]1C — higher, -7.6%
- C[C@@H]1CN([C@@H](C)CO)C(=O)Cc2cc(NS(=O)(=O)c3ccc(F)cc3)ccc2O[C@@H]1CN(C)S(=O)(=O)c1cccs1 — higher, 4.79%
- C[C@H](CO)N1C[C@H](C)[C@H](CN(C)Cc2ccccc2)Oc2ccc(NC(=O)CCCCCC(=O)Nc3ccccc3N)cc2C1=O — higher, -0.781%
- COc1ccc(NC(=O)N(C)C[C@@H]2Oc3ccc(NC(=O)CCCN(C)C)cc3CC(=O)N([C@H](C)CO)C[C@H]2C)cc1 — higher, 7.7%
- C[C@@H]1CN([C@@H](C)CO)C(=O)c2cccc(NS(=O)(=O)c3ccc(Cl)cc3)c2O[C@@H]1CN(C)Cc1ccccc1 — higher, -3.08%
- CC(C)NC(=O)N(C)C[C@H]1Oc2ccc(NS(C)(=O)=O)cc2CC(=O)N([C@@H](C)CO)C[C@@H]1C — higher, 2.48%
- Cc1noc(C)c1NC(=O)N(C)C[C@@H]1Oc2c(NC(=O)C3CCCCC3)cccc2C(=O)N([C@H](C)CO)C[C@@H]1C — higher, 10.1%
- C[C@@H]1CN([C@H](C)CO)C(=O)c2cccc(NC(=O)Nc3ccc4c(c3)OCO4)c2O[C@@H]1CN(C)Cc1ccccc1 — lower, -9.92%
- C[C@@H]1CN([C@@H](C)CO)C(=O)c2cccc(NS(=O)(=O)c3cccs3)c2O[C@H]1CN(C)Cc1ccncc1 — higher, 4.56%
- C[C@H]1CN([C@@H](C)CO)C(=O)Cc2cc(NC(=O)Cn3cnnn3)ccc2O[C@@H]1CN(C)Cc1ccc(-c2ccccc2)cc1 — higher, 5.19%
- C[C@@H]1CN([C@H](C)CO)C(=O)Cc2cc(NC(=O)Nc3cccc4ccccc34)ccc2O[C@@H]1CN(C)Cc1ccc(C(F)(F)F)cc1 — lower, -18.8%
- Cc1ccc(S(=O)(=O)Nc2ccc3c(c2)CC(=O)N([C@H](C)CO)C[C@@H](C)[C@H](CN(C)Cc2ccc(C(F)(F)F)cc2)O3)cc1 — higher, 4.83%
- O=C(NO)c1ccc(C(=O)N/N=C/c2cc(Br)cc(Br)c2O)cc1 — higher, 29.8%
- C[C@@H]1CN([C@@H](C)CO)C(=O)c2cc(NS(=O)(=O)c3ccc(Cl)cc3)ccc2O[C@H]1CN(C)C(=O)Nc1ccc(C(F)(F)F)cc1 — higher, -4.38%
- C[C@H]1CN([C@@H](C)CO)C(=O)c2cc(NS(=O)(=O)c3cccs3)ccc2O[C@@H]1CN(C)C(=O)Nc1ccccc1 — higher, 10.2%
- C[C@@H]1CN([C@H](C)CO)C(=O)Cc2cc(NS(=O)(=O)c3cccs3)ccc2O[C@@H]1CN(C)Cc1ccc(C(=O)O)cc1 — higher, 5.4%
- C[C@@H]1CN([C@H](C)CO)C(=O)Cc2cc(NS(=O)(=O)c3cn(C)cn3)ccc2O[C@@H]1CN(C)C(=O)Nc1ccccc1 — higher, 10.7%
- CC(C)NC(=O)N(C)C[C@@H]1Oc2ccc(NC(=O)CCCCCC(=O)Nc3ccccc3N)cc2C(=O)N([C@@H](C)CO)C[C@H]1C — higher, 12.1%
- Cc1ccc(S(=O)(=O)Nc2ccc3c(c2)CC(=O)N([C@@H](C)CO)C[C@H](C)[C@H](CN(C)Cc2ccccc2)O3)cc1 — higher, 12.2%
- COC(=O)CCCCCCC(=O)N/N=C/c1cccc(Br)c1 — higher, 21.3%
- C[C@H](CO)N1C[C@H](C)[C@H](CN(C)C(=O)Nc2cccc3ccccc23)Oc2ccc(NS(C)(=O)=O)cc2C1=O — higher, 4.67%
- C[C@H]1CN([C@@H](C)CO)C(=O)Cc2cc(NC(=O)NC3CCCCC3)ccc2O[C@@H]1CN(C)Cc1ccc(Oc2ccccc2)cc1 — lower, -49.9%
- C[C@@H]1CN([C@@H](C)CO)C(=O)c2cc(NC(=O)C3CCCCC3)ccc2O[C@@H]1CN(C)Cc1ccc(C(=O)O)cc1 — higher, 3.82%
- COc1ccc(NC(=O)Nc2ccc3c(c2)CC(=O)N([C@@H](C)CO)C[C@H](C)[C@@H](CN(C)S(=O)(=O)c2cn(C)cn2)O3)cc1 — higher, 14.9%
- Cc1ccc(S(=O)(=O)Nc2ccc3c(c2)C(=O)N([C@H](C)CO)C[C@H](C)[C@@H](CN(C)C(=O)Nc2ccc4c(c2)OCO4)OCCCC[C@@H](C)O3)cc1 — higher, -3.08%
- COC(=O)CCCCCCC(=O)N/N=C/c1ccc(O)c(OC)c1 — higher, 9.74%
- COC(=O)CCCCCCC(=O)N/N=C/c1c(OC)cc(O)cc1OC — higher, 3.27%
- C[C@H](CO)N1C[C@H](C)[C@H](CN(C)S(C)(=O)=O)Oc2c(NC(=O)c3ccc(-c4nccs4)cc3)cccc2C1=O — higher, -1.51%
- COc1ccc(S(=O)(=O)Nc2ccc3c(c2)C(=O)N([C@H](C)CO)C[C@@H](C)[C@H](CN(C)S(=O)(=O)c2ccc(C)cc2)O3)cc1 — lower, -13.4%
- C[C@@H]1CN([C@H](C)CO)C(=O)c2cc(NS(C)(=O)=O)ccc2O[C@@H]1CN(C)S(C)(=O)=O — higher, 6.6%
- Cc1noc(C)c1NC(=O)N(C)C[C@H]1OCCCC[C@@H](C)Oc2ccc(NC(=O)NC(C)C)cc2C(=O)N([C@H](C)CO)C[C@@H]1C — higher, -5.7%
- COc1ccc(NC(=O)Nc2ccc3c(c2)C(=O)N([C@H](C)CO)C[C@H](C)[C@@H](CN(C)C(=O)Nc2ccc4c(c2)OCO4)O3)cc1 — higher, 3.11%
- C[C@@H]1CN([C@@H](C)CO)C(=O)c2cc(NC(=O)CCN3CCOCC3)ccc2O[C@@H]1CN(C)S(=O)(=O)c1ccccc1 — higher, 8.45%

In the case of `COc1cc(/C=N\NC(=O)CCCCCCC(=O)NO)c(Br)cc1O`, the protection from cytokine-induced ATP loss is reported as 77.6% (active).

Reference: PubChem BioAssay AID488910 (Broad Institute, 2010)
